Data as given in ChEMBL document CHEMBL1135426, “Synthesis, receptor potency, and selectivity of halogenated diphenylpiperidines as serotonin 5-HT2A ligands for PET or SPECT brain imaging” (J Med Chem, 2002).

Experiments:
[1] = target: T1, 5-hydroxytryptamine receptor 2A (Homo sapiens, UniProt P28223); experiment: Tested on genetically transfected COS7 cell membranes selectively expressing human 5-hydroxytryptamine 2A receptor, using [3H]ketanserin as radioligand; type: cell-based, COS-7
How it was run: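 Membranes of transfected COS-7 cells expressing human 5-HT2A, with 1.0 nM [3H]ketanserin, room temperature, 60 min. 10 µM altanserin as blank. Filtration and scintillation counting. Competition curves over ≥6 concentrations yield IC50 ± SE. Ki obtained by Cheng-Prusoff from the radioligand apparent Kd.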

[2] = target: 5-hydroxytryptamine receptor 6 (Homo sapiens, UniProt P50406); experiment: Tested on cell membranes from transfected cells selectively expressing human 5-hydroxytryptamine 6 receptor incubated with 1 nM [3H]LSD
How it was run: (§1)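 Membranes (1-10 µg protein) from transfected cells expressing human 5-HT6 or 5-HT7, incubated with 1 nM [3H]LSD, room temperature, 90 min, in the dark. 10 µM clozapine as blank. Filter harvest and tritium counting. IC50 from multi-concentration competition, converted to Ki via Cheng-Prusoff.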

[3] = target: T2, 5-hydroxytryptamine receptor 2C (Homo sapiens, UniProt P28335); experiment: Tested on transfected cell membranes selectively expressing human 5-hydroxytryptamine 2C receptor using [3H]mesulergine
T2 sequence (P28335 whole entry): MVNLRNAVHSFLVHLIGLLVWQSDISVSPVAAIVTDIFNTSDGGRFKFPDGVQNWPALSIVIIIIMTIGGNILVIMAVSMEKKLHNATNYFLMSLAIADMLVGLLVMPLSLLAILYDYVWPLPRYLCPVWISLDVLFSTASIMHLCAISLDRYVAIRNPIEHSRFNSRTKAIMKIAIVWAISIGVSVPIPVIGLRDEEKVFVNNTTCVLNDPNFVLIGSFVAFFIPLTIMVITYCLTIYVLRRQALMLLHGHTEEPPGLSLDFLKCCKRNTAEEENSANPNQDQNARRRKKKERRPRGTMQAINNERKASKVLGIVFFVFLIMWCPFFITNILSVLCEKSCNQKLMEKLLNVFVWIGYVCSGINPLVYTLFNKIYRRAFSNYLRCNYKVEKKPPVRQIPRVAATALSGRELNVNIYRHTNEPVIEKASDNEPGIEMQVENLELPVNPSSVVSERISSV
How it was run: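 Transfected cell membranes expressing human 5-HT2C, incubated with 0.80 nM [3H]mesulergine at room temperature for 60 min. Nonspecific binding with 10 µM clozapine. Filtration and scintillation counting. IC50 ± SE from concentration-inhibition curves, converted to Ki by Cheng-Prusoff using the radioligand Kd.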

[4] = target: T3, Adrenergic receptor alpha-2 (Rattus norvegicus, UniProt P22086+P19328+P22909); experiment: Binding affinity (Ki) at Alpha-2 adrenergic receptor homogenates of whole rat brain were incubated [3H]MK-912 for 80 min at room temperature, using […] as the blank agent; type: tissue-based
T3 sequence (P22086 whole entry): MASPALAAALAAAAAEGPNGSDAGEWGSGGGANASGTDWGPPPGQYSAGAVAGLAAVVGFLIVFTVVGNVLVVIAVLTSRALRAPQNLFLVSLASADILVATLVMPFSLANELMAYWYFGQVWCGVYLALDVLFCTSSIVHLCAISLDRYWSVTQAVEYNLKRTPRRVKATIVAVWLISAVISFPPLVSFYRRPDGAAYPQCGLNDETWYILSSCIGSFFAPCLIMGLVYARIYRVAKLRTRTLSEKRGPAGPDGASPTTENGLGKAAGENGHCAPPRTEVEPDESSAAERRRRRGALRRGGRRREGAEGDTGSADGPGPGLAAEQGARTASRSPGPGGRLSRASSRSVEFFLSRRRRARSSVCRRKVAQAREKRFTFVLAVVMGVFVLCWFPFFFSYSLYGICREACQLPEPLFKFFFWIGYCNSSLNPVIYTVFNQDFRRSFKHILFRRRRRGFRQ
T3 sequence (P19328 whole entry): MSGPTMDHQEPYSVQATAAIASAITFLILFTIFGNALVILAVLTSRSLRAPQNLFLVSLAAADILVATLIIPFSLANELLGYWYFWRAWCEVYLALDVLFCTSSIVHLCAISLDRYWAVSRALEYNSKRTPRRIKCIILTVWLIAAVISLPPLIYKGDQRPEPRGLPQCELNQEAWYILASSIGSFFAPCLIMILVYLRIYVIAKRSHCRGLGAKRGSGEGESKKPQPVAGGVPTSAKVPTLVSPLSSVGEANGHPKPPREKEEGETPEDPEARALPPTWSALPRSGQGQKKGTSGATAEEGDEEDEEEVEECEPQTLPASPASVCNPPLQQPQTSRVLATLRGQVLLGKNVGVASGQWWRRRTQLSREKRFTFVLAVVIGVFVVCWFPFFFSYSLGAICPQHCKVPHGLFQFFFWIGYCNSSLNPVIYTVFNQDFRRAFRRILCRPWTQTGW
T3 sequence (P22909 whole entry): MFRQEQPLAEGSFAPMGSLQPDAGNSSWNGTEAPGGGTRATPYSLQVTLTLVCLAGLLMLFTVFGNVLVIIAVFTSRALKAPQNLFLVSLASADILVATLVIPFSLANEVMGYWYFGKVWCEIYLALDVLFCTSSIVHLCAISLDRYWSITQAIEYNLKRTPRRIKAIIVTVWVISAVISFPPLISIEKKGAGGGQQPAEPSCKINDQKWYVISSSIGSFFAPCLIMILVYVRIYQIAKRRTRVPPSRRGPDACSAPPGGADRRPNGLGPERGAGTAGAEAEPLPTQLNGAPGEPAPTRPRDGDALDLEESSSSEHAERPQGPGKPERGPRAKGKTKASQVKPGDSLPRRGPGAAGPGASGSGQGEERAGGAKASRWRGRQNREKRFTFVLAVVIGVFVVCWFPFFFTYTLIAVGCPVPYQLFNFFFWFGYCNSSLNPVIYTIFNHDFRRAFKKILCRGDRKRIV
How it was run: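 Whole rat brain homogenate (minus cerebellum) with 1.0 nM [3H]MK-912, 80 min at room temperature. 10 µM phentolamine defines nonspecific binding. Filter harvest and scintillation counting. Concentration-inhibition curves (≥6 concentrations) give IC50 ± SE, converted to Ki via Cheng-Prusoff with the radioligand's apparent Kd.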

D(2) dopamine receptor = D(2) dopamine receptor (Rattus norvegicus, UniProt P61169); experiment: Binding affinity (Ki) at Dopamine receptor D2 using rat caudate cells with nemonapride (0.075 nM) as a radioligand and […] as a blank agent
How it was run: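 Rat caudate-putamen homogenate incubated with 75 pM [3H]nemonapride at 30 °C for 90 min. Nonspecific binding defined with 10 µM haloperidol. Bound radioactivity collected on glass fiber filters and counted. IC50 ± SE from ≥6-concentration inhibition curves, converted to Ki by Cheng-Prusoff using the radioligand Kd.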

[5] = target: 5-hydroxytryptamine receptor 7 (Homo sapiens, UniProt P34969); experiment: Tested on cell membranes from transfected cells selectively expressing human 5-hydroxytryptamine 7 receptor incubated with 1 nM [3H]LSD; how it was run: as §1
[6] = target: T4, Adrenergic receptor alpha-1 (Rattus norvegicus, UniProt P15823+P23944+P43140); experiment: Binding affinity (Ki) at Alpha-1 adrenergic receptor using rat brain cells with prazosin (0.20 nM) as a radioligand and […] as a blank agent; type: cell-based
T4 sequence (P15823 whole entry): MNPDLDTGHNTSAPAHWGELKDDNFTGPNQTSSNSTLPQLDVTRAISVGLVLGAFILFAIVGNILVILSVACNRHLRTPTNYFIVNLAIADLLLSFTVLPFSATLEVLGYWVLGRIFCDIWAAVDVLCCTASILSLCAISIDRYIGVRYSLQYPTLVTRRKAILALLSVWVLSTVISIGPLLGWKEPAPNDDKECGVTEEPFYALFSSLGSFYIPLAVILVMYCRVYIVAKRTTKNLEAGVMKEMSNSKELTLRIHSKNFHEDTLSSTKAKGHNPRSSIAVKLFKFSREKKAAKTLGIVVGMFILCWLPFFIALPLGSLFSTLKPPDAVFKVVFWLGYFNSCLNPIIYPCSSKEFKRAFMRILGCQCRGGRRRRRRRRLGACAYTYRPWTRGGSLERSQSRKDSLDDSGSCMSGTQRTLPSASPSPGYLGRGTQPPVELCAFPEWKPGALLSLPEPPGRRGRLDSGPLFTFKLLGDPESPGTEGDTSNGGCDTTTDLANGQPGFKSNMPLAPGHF
T4 sequence (P23944 whole entry): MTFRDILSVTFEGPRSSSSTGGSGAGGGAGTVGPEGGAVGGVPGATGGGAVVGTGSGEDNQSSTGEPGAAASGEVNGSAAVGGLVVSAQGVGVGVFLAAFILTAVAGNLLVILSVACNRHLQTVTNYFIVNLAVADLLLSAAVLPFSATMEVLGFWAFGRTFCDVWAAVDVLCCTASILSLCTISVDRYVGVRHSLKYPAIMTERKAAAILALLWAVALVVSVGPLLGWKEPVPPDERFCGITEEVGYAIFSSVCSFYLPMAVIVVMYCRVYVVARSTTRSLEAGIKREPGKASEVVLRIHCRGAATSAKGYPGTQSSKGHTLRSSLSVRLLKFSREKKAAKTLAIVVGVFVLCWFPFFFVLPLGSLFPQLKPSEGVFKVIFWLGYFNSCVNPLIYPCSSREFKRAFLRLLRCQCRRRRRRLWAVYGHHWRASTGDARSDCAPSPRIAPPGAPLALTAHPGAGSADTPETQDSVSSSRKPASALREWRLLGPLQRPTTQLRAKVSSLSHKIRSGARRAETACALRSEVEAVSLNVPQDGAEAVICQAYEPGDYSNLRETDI
T4 sequence (P43140 whole entry): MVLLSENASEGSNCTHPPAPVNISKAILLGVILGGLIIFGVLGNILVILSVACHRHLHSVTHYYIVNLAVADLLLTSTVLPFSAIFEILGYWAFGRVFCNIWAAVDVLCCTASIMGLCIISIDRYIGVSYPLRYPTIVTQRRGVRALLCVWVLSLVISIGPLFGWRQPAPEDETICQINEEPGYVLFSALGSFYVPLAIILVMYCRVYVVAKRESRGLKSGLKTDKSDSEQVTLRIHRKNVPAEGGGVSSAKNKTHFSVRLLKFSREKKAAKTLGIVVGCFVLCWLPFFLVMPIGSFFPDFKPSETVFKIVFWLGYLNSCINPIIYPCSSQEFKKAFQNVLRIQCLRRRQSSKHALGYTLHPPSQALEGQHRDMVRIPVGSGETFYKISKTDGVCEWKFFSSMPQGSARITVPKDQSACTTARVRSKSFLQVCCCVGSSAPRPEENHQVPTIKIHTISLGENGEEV
How it was run: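 Whole rat brain homogenate (excluding cerebellum) incubated with 0.20 nM [3H]prazosin, 30 °C, 30 min. Nonspecific binding defined with 2 µM phentolamine. Filtration harvest, tritium counted by scintillation. Screened at 1 and 10 µM; ≥6 concentrations if ≥30% inhibition at 1 µM. IC50 from curve fit, converted to Ki by Cheng-Prusoff using the radioligand Kd.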

[7] = target: T4, Adrenergic receptor alpha-1; experiment: Binding affinity at Alpha-1 adrenergic receptor using rat forebrain cells with prazosin (0.20 nM) as radioligand and […] as blank agent
[8] = target: T4, Adrenergic receptor alpha-1; experiment: Binding affinity (Ki) at Alpha-1 adrenergic receptor using rat forebrain cells with prazosin (0.20 nM) as a radioligand and […] as a blank agent
[9] = target: T1, 5-hydroxytryptamine receptor 2A; experiment: Binding affinity against 5-hydroxytryptamine 2A receptor in humans
How it was run: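 Membranes of transfected COS-7 cells expressing human 5-HT2A, with 1.0 nM [3H]ketanserin, room temperature, 60 min. 10 µM altanserin as blank. Filtration and scintillation counting. Ki obtained by Cheng-Prusoff from the radioligand apparent Kd.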

Chain of 5-hydroxytryptamine receptor 6 (P50406 whole entry): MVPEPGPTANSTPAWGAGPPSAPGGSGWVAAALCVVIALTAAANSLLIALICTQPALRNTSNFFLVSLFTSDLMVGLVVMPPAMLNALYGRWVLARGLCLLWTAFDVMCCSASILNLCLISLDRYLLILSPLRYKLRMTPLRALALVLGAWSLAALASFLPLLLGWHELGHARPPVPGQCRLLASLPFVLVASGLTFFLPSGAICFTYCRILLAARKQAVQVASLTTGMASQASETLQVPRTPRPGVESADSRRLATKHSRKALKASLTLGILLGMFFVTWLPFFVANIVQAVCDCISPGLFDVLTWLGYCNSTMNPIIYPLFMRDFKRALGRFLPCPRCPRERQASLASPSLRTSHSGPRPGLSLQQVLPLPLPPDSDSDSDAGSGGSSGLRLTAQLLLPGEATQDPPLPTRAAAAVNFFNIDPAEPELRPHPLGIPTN
T1 sequence (P28223 whole entry): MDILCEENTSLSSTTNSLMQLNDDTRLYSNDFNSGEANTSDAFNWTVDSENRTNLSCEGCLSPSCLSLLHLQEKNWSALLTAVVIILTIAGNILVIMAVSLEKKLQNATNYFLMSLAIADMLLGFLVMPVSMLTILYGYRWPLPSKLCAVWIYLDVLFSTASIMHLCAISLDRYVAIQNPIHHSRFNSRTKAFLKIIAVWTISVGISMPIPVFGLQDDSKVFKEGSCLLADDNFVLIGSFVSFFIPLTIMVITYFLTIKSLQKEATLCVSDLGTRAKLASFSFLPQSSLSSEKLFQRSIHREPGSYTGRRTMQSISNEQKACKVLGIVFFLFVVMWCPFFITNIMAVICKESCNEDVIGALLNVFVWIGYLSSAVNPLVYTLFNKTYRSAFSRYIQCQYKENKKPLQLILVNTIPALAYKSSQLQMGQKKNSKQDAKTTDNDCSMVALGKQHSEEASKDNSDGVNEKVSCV
Chain of D(2) dopamine receptor (P61169 whole entry): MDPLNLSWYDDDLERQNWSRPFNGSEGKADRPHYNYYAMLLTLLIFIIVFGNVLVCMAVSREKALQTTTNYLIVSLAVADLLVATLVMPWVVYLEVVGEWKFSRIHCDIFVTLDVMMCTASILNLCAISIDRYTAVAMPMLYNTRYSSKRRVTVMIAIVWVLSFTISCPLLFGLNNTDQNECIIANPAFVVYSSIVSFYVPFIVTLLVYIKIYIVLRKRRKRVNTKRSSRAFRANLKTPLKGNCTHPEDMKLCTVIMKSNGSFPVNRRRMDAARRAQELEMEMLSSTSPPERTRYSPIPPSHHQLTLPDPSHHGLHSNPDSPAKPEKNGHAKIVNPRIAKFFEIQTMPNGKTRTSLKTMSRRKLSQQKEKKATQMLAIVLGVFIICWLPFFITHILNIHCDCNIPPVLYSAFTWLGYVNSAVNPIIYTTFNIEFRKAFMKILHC
Chain of 5-hydroxytryptamine receptor 7 (P34969 whole entry): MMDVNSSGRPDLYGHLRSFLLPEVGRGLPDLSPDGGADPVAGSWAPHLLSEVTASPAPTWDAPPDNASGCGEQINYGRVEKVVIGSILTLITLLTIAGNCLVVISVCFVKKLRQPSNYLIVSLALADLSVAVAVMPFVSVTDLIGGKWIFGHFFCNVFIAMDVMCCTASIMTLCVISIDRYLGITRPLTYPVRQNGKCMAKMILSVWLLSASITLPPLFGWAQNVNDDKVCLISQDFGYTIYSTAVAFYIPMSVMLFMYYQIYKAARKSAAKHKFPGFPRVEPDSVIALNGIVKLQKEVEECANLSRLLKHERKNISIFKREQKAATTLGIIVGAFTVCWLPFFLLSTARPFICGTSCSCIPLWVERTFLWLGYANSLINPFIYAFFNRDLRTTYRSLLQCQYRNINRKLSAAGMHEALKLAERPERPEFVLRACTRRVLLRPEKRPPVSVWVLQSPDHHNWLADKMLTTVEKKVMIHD

Row | Compound | Ki [1] | Ki [2] | Ki [3] | Ki [4] | Ki (D(2) dopamine receptor) | Ki [5] | also measured
1 | O=C(c1ccc(F)cc1)C1CCN(CCc2cccc(I)c2)CC1 | 0.51 nM | 48.9 nM | 16.6 nM | 244 nM | 51.8 nM | 8.76 nM | Ki [6]: 4.92 nM
2 | OC(c1ccc(F)cc1)C1CCN(CCc2ccc(I)cc2)CC1 (stereo not drawn) | 32.1 nM |  |  |  |  |  | 
3 | OC(c1ccc(F)cc1)C1CCN(CCc2ccc(F)cc2)CC1 (stereo not drawn) | 1.63 nM | > 10000 nM | 503 nM | 1032 nM | > 10000 nM | 1340 nM | Ki [7]: 303 nM
4 | OC(c1ccc(F)cc1)C1CCN(Cc2ccccc2I)CC1 (stereo not drawn) | > 10000 nM |  |  |  |  |  | 
5 | O=C(c1ccc(F)cc1)C1CCN(CCc2ccc(I)cc2)CC1 | 3.62 nM | 300 nM | 144 nM | 381 nM | 176 nM | 7.32 nM | Ki [8]: 26.1 nM
6 | O=[N+]([O-])c1ccc(C(O)C2CCN(CCc3ccccc3)CC2)cc1 (stereo not drawn) | 1.15 nM |  |  |  |  |  | 
7 | O=C(c1ccc(F)cc1)C1CCN(CCc2ccccc2I)CC1 | 1.95 nM | 138 nM | 35.5 nM | 140 nM | 1.3 nM | 3.68 nM | Ki [7]: 24.8 nM
8 | O=C(c1ccc(F)cc1)C1CCN(Cc2cccc(I)c2)CC1 | 12.7 nM |  |  |  |  |  | 
9 | OC(c1ccc(F)cc1)C1CCN(CCc2cccc(I)c2)CC1 (stereo not drawn) | 13.1 nM |  |  |  |  |  | 
10 | OC(c1ccc(F)cc1)C1CCN(Cc2cccc(I)c2)CC1 (stereo not drawn) | > 10000 nM |  |  |  |  |  | 
11 | O=C(c1ccc([N+](=O)[O-])cc1)C1CCN(CCc2ccccc2)CC1 | 9.34 nM |  |  |  |  |  | 
12 | O=C(c1ccc(F)cc1)C1CCN(Cc2ccccc2I)CC1 | 191 nM |  |  |  |  |  | 
13 | O=C(c1ccc(F)cc1)C1CCN(Cc2ccc(I)cc2)CC1 | 227 nM |  |  |  |  |  | 
14 | OC(c1ccc(F)cc1)C1CCN(CCc2ccccc2I)CC1 (stereo not drawn) | 0.91 nM | 430 nM | 28.6 nM | 813 nM | > 10000 nM | 101 nM | Ki [8]: 108 nM
15 | OC(c1ccc(F)cc1)C1CCN(Cc2ccc(I)cc2)CC1 (stereo not drawn) | > 10000 nM |  |  |  |  |  | 
16 | O=C(c1ccc(F)cc1)C1CCN(CCc2ccc(F)cc2)CC1 | 9.54 nM | 3000 nM | 493 nM | 614 nM | 453 nM | 63 nM | Ki [7]: 33.6 nM
17 | O=C(c1ccc(F)cc1)C1CCN(CCn2c(=S)[nH]c3ccccc3c2=O)CC1 [ALTANSERIN] |  |  |  |  |  |  | Ki [9]: 0.3 nM
